Activity calls are given as the source filed them. No cut-off for these calls is given here.
How the values were obtained:
[1] = target: Pyruvate kinase PKM (Homo sapiens) (UniProt P14618); assay: Activation of human pyruvate kinase M2 using phosphoenolpyruvate as substrate assessed as concentration required for 50% activation by kinaseGlo assay
[2] = target: Pyruvate kinase PKM (Homo sapiens) (UniProt P14618); assay: Activation of human pyruvate kinase M2 using phosphoenolpyruvate as substrate by kinaseGlo assay relative to control
Outline: (§1)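 Cell-free enzymatic pyruvate kinase activity assay. Maximal activation is expressed as the percentage rise in enzyme activity above basal level, with 0% set as enzyme activity without compound.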

[3] = Half life in human liver microsomes at 1 uM by LC-MS/MS analysis
[4] = Apparent permeability from basal to apical side of human Caco2 cells at 10 uM after 90 mins by LC-MS/MS analysis; settings: Caco-2
[5] = Efflux ratio of apparent permeability from basal to apical to apical to basal side of human Caco2 cells at 10 uM after 90 mins by LC-MS/MS analysis; settings: Caco-2
[6] = Apparent permeability from apical to basal side of human Caco2 cells at 10 uM after 90 mins by LC-MS/MS analysis; settings: Caco-2
[7] = Serum protein binding in human at 1 uM after 5 hrs by LC-MS/MS analysis; type: ADME, cell-free; settings: read-out: PB (converted)
[8] = target: Pyruvate kinase PKLR (Homo sapiens) (UniProt P30613); assay: Activation of human pyruvate kinase R using phosphoenolpyruvate as substrate assessed as concentration required for 50% activation by kinaseGlo assay
Sequence of Pyruvate kinase PKLR (Homo sapiens) (P30613 whole entry, looked up): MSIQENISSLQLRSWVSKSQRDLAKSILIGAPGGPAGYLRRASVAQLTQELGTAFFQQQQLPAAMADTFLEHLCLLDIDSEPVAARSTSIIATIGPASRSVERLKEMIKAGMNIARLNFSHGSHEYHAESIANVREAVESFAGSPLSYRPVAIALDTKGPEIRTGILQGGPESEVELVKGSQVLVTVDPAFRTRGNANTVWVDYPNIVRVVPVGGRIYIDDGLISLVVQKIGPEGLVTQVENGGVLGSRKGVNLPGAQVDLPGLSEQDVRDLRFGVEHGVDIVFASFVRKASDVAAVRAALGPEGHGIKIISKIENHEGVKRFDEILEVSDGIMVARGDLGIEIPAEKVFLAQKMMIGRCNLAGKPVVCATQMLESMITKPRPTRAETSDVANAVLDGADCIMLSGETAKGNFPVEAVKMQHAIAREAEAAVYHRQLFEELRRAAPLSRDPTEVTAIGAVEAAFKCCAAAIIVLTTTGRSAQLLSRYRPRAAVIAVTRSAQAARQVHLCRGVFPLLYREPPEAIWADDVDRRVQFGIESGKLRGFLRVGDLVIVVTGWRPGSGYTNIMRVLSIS

[9] = target: Pyruvate kinase PKLR (Homo sapiens) (UniProt P30613); assay: Activation of human pyruvate kinase L using phosphoenolpyruvate as substrate by kinaseGlo assay relative to control; outline: as §1
[10] = target: Pyruvate kinase PKLR (Homo sapiens) (UniProt P30613); assay: Activation of human pyruvate kinase R using phosphoenolpyruvate as substrate by kinaseGlo assay relative to control; outline: as §1
[11] = target: Pyruvate kinase PKM (Homo sapiens) (UniProt P14618); assay: Activation of human pyruvate kinase M1 using phosphoenolpyruvate as substrate by kinaseGlo assay relative to control; outline: as §1
[12] = target: Pyruvate kinase PKM (Homo sapiens) (UniProt P14618); assay: Activation of human pyruvate kinase M1 using phosphoenolpyruvate as substrate by kinaseGlo assay
[13] = target: Pyruvate kinase PKLR (Homo sapiens) (UniProt P30613); assay: Activation of human pyruvate kinase L using phosphoenolpyruvate as substrate assessed as concentration required for 50% activation by kinaseGlo assay
[14] = target: hERG (KCNH2) (Homo sapiens, UniProt Q12809); assay: Inhibition of human ERG expressed in CHO cells at 1 uM measured up to 3 mins by whole cell patch clamp assay; type: cell-based; settings: CHO cells expressing human ERG
Sequence of hERG (KCNH2) (Q12809 whole entry): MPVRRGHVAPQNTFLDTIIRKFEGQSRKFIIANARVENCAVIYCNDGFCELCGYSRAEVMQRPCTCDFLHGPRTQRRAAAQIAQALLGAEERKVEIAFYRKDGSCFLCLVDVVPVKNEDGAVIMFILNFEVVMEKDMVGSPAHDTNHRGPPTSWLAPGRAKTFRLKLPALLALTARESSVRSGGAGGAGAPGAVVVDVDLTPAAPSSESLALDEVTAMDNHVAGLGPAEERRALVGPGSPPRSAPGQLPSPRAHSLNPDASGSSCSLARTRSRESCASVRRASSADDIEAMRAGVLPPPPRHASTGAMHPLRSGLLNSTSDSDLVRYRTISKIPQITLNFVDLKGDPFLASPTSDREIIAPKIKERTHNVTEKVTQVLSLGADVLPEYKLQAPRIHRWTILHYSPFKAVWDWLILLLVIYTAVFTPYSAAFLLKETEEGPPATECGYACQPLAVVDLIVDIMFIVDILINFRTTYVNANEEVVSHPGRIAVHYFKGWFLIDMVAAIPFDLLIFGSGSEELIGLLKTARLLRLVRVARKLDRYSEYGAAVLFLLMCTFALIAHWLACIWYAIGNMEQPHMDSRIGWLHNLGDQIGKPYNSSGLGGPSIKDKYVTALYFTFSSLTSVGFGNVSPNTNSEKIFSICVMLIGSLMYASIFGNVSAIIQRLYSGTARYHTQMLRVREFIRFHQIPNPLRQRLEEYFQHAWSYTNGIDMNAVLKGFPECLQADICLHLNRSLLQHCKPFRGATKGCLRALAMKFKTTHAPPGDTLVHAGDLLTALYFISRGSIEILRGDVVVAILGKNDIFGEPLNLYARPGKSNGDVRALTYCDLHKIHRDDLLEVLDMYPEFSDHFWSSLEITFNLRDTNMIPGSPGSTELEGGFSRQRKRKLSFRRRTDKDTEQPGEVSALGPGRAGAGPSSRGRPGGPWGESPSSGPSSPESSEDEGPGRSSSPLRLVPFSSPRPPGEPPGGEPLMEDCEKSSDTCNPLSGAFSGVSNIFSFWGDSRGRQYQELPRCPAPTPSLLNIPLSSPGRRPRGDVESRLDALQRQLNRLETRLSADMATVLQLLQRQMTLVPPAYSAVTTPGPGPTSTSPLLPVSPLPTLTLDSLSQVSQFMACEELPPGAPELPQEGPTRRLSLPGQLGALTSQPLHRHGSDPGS

Sequence of Pyruvate kinase PKM (Homo sapiens) (P14618 2-531 limits assumed): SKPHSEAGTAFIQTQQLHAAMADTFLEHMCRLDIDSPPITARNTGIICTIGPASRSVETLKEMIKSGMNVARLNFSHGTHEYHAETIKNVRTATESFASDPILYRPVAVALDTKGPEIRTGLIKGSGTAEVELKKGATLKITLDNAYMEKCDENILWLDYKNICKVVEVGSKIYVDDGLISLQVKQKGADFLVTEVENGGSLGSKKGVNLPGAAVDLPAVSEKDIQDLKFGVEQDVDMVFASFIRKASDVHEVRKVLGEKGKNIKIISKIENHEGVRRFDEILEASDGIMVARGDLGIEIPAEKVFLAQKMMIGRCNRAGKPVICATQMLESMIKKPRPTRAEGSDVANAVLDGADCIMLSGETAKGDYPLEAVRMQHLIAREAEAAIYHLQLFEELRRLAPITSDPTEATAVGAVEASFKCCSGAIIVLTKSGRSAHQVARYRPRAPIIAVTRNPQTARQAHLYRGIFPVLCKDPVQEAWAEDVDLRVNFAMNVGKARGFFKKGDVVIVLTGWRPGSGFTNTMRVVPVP

Activity [1] | max activation [2] | Compound | also measured
0.6 µM | 159% | CC1Cc2cc(S(=O)(=O)c3ccc4c(c3)OCCO4)ccc2N1S(=O)(=O)c1ccc(F)cc1 (racemic) | –
0.189 µM | 91.5% | CC(C)CS(=O)(=O)N1Cc2ccc(S(=O)(=O)c3ccc4c(c3)OCCO4)cc2C1 | –
0.08 µM | 148% | O=P(O)(O)OC[C@H]1O[C@@](O)(COP(=O)(O)O)[C@@H](O)[C@@H]1O | –
0.51 µM | 149% | CCS(=O)(=O)N1CCc2cc(C(=O)CSc3ccc4c(c3)OCCCO4)ccc21 | half-life at 1 µM ([3]; liver microsomes): 1.4 min
41 µM | 100% | CCN(c1ccc(S(=O)(=O)c2ccc3c(c2)OCCO3)cc1)S(C)(=O)=O | –
2.8 µM | 194% | CC(C)N(c1ccc(S(=O)(=O)c2ccc3c(c2)OCCO3)cc1)S(C)(=O)=O | –
0.03 µM | 87% | O=S(=O)(c1ccc2c(c1)CCN2S(=O)(=O)c1cccc(F)c1)c1ccc2c(c1)OCCO2 | –
2.72 µM | 154% | Cc1cn(S(C)(=O)=O)c2ccc(S(=O)(=O)c3ccc4c(c3)OCCO4)cc12 | –
0.5 µM | 168% | CC1Cc2cc(S(=O)(=O)c3ccc4c(c3)OCCO4)ccc2N1S(=O)(=O)c1c(F)cccc1F (racemic) | –
2.5 µM | 140% | CS(=O)(=O)Nc1ccc(C(=O)CSc2ccc3c(c2)OCCO3)cc1 | half-life at 1 µM ([3]; microsomes): 3.3 min
2.3 µM | 152% | CS(=O)(=O)N1CCCc2cc(S(=O)(=O)c3ccc4c(c3)OCCO4)ccc21 | –
0.061 µM | 140% | O=S(=O)(c1ccc2c(c1)CN(S(=O)(=O)c1ccccc1)C2)c1ccc2c(c1)OCCO2 | –
0.079 µM | 78% | CS(=O)(=O)N1CCc2c1cc(F)c(S(=O)(=O)c1ccc3c(c1)OCCO3)c2F | –
2 µM | 148% | CC1Cc2cc(S(=O)(=O)c3ccc4c(c3)OCCO4)ccc2N1S(C)(=O)=O (racemic) | Papp B→A at 1.5 h, 10 µM [4]: 12.1 ×10⁻⁶ cm/s; efflux ratio at 1.5 h, 10 µM [5]: 0.59; Papp A→B at 1.5 h, 10 µM [6]: 20.4 ×10⁻⁶ cm/s; half-life at 1 µM ([3]; liver microsomes): 31.5 min; fraction unbound at 5 h, 1 µM [7]: 0.075
0.045 µM | 106% | CS(=O)(=O)N1CCc2cc(S(=O)(=O)c3ccc4c(c3)OCCO4)ccc21 | Activity [8]: > 100 µM; Papp B→A at 1.5 h, 10 µM [4]: 43 ×10⁻⁶ cm/s; efflux ratio at 1.5 h, 10 µM [5]: 1.14; max activation [9]: 33%; Papp A→B at 1.5 h, 10 µM [6]: 37.5 ×10⁻⁶ cm/s; max activation [10]: 34%; max activation [11]: inactive; Activity [12]: inactive; Activity [13]: > 100 µM; half-life at 1 µM ([3]; microsomes): 26 min; fraction unbound at 5 h, 1 µM [7]: 0.059; inhibition at 0.05 h, 1 µM [14]: 9%
2.7 µM | 160% | CCN(c1ccc(S(=O)(=O)c2ccc3c(c2)OCCO3)c(C)c1)S(C)(=O)=O | –

Activity [1] | max activation [2] | Compound | also measured
> 100 µM | 32.5% | CC1Cc2cc(NS(=O)(=O)c3ccc4c(c3)OCCO4)ccc2N1S(C)(=O)=O (racemic) | –
2.4 µM | 110% | CCS(=O)(=O)N1CCc2cc(C(=O)CSc3cccc(OC)c3)ccc21 | –
0.55 µM | 164% | CC1Cc2cc(C(=O)CSc3ccc4c(c3)OCCO4)ccc2N1S(C)(=O)=O (racemic) | half-life at 1 µM ([3]; liver microsomes): 3.4 min
0.023 µM | 98% | CS(=O)(=O)n1ccc2cc(S(=O)(=O)c3ccc4c(c3)OCCO4)ccc21 | –
1.3 µM | 107% | CS(=O)(=O)N1CCCc2cc(C(=O)CSc3ccc4c(c3)OCCO4)ccc21 | –
0.6 µM | 134% | CC1Cc2cc(S(=O)(=O)c3ccc4c(c3)OCCO4)ccc2N1S(=O)(=O)c1ccccc1 (racemic) | –
51 µM | 25.5% | CC1Cc2cc(S(=O)(=O)Nc3ccc4c(c3)OCCO4)ccc2N1S(C)(=O)=O (racemic) | –
inactive | – | CC1Cc2cc(C(=O)c3ccc4c(c3)OCCO4)ccc2N1S(C)(=O)=O (racemic) | –
0.02 µM | 35% | CCS(=O)(=O)N1Cc2ccc(S(=O)(=O)c3ccc4c(c3)OCCO4)cc2C1 | –
0.027 µM | 89% | CCS(=O)(=O)N1CCc2cc(S(=O)(=O)c3ccc4c(c3)OCCO4)ccc21 | –
4.1 µM | 171% | CCS(=O)(=O)N1CCc2cc(C(=O)CSc3ccc(F)cc3F)ccc21 | –
1.6 µM | 111% | CC1Cc2cc(S(=O)(=O)c3ccc4c(c3)OCCO4)ccc2N1S(=O)(=O)Cc1ccccc1 (racemic) | –
0.093 µM | 122% | O=S(=O)(c1ccc2c(c1)CCN2S(=O)(=O)c1ccccc1)c1ccc2c(c1)OCCO2 | –
0.017 µM | 125% | CS(=O)(=O)N1Cc2ccc(S(=O)(=O)c3ccc4c(c3)OCCO4)cc2C1 | Papp B→A at 1.5 h, 10 µM [4]: 32.4 ×10⁻⁶ cm/s; efflux ratio at 1.5 h, 10 µM [5]: 1.06; Papp A→B at 1.5 h, 10 µM [6]: 30.4 ×10⁻⁶ cm/s; half-life at 1 µM ([3]; liver microsomes): > 45 min; fraction unbound at 5 h, 1 µM [7]: 0.091; inhibition at 0.05 h, 1 µM [14]: 7.3%
0.8 µM | 119% | COc1cccc(S(=O)(=O)N2c3ccc(S(=O)(=O)c4ccc5c(c4)OCCO5)cc3CC2C)c1 (racemic) | –
0.017 µM | 105% | O=S(=O)(c1ccc2c(c1)CCN2S(=O)(=O)C1CC1)c1ccc2c(c1)OCCO2 | –
